# Laboratory results from publication PMC3701955 (Bioorganic & medicinal chemistry, 2012).
# Where two headings read alike, the source gives them in different places.
# Tests used:
# [1] = format: in vivo; conditions: female Sprague–Dawley rats, iv; for Biodistribution of radioactivity in brain region, Amygdala / Biodistribution of radioactivity in brain region, Basal Hypothalamus / Biodistribution of radioactivity in brain region, Cerebellum / Biodistribution of radioactivity in brain region, Dorsal Striatum / Biodistribution of radioactivity in brain region, Remaining Brain / Biodistribution of radioactivity, Blood / Biodistribution of radioactivity, Heart / Biodistribution of radioactivity, Kidney / Biodistribution of radioactivity, Liver / Biodistribution of radioactivity, Lung / Biodistribution of radioactivity, Muscle / Biodistribution of radioactivity, Uterus / Biodistribution of radioactivity, Brain: mean ± SD; for Biodistribution of radioactivity, Brain: total brain
# OTR and V1aR = assay: Receptor autoradiography with the radioligand on prairie vole brain slices; format: binding; conditions: 70 pM radioligand
# Procedure, shortened: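 Prairie vole brains were cut at 20 μm from prefrontal cortex through nucleus accumbens and ventral pallidum, stored at −80 °C, and thawed. Sections were dipped in 0.1% paraformaldehyde/PBS pH 7.4 and rinsed in 50 mM Tris pH 7.4. They were incubated 1 h with 70 pM radioiodinated test compound without competitor, then washed in 50 mM Tris + 2% MgCl2 pH 7.4, air-dried, and exposed to film 72 h. Six animals per study.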
# OTR of the CNS = biological target: T1, OTR of the CNS (Rattus norvegicus, UniProt P70536); assay: PET imaging of the brain using a rat model; format: in vivo, Sprague–Dawley rats; conditions: rats, 90 min ([18F]3) or 45 min ([11C]4) scan
# T1 sequence (P70536 1-388): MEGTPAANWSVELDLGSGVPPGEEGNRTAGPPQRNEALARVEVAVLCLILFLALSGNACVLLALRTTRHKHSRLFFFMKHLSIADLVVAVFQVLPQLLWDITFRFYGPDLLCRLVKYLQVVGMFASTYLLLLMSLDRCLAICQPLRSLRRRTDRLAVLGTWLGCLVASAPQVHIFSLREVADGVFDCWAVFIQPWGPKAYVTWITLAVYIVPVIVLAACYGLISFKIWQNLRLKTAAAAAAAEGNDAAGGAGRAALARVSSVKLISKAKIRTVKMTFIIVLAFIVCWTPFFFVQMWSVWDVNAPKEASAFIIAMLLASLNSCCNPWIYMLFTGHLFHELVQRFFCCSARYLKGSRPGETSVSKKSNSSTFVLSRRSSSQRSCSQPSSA
compound,measurement,setting,value
"CS(=O)(=O)N1CCC(Oc2ccc(CC(=O)N3CCC(N4C(=O)CCc5ccccc54)CC3)c(OC/C=C\[125I])c2)CC1 [[^125I]2, (Z)-1-(1-(2-(2-(3-[125I] Iodoallyloxy)-4-(1-(methylsulfonyl)piperidin-4-yloxy)phenyl)acetyl)piperidin-4-yl)-3,4-dihydroquinolin-2(1H)-one]",in vivo stability of the radiolabel (thyroid / bone uptake over time),[1],broken down readily in vivo at the iodine position
same,"Biodistribution of radioactivity in brain region, Amygdala",[1]; 15 min,0.06 ± 0.01 %ID/g
same,"Biodistribution of radioactivity in brain region, Basal Hypothalamus",[1]; 15 min,0.04 ± 0.01 %ID/g
same,"Biodistribution of radioactivity in brain region, Cerebellum",[1]; 15 min,0.03 ± 0.01 %ID/g
same,"Biodistribution of radioactivity in brain region, Dorsal Striatum",[1]; 15 min,0.03 ± 0.01 %ID/g
same,"Biodistribution of radioactivity in brain region, Remaining Brain",[1]; 15 min,0.03 ± 0.01 %ID/g
same,"Biodistribution of radioactivity, Blood",[1]; 15 min,0.22 ± 0.14 %ID/g
same,"Biodistribution of radioactivity, Heart",[1]; 15 min,0.51 ± 0.41 %ID/g
same,"Biodistribution of radioactivity, Kidney",[1]; 15 min,0.38 ± 0.20 %ID/g
same,"Biodistribution of radioactivity, Liver",[1]; 15 min,2.12 ± 1.73 %ID/g
same,"Biodistribution of radioactivity, Lung",[1]; 15 min,1.79 ± 1.78 %ID/g
same,"Biodistribution of radioactivity, Muscle",[1]; 15 min,0.10 ± 0.09 %ID/g
same,"Biodistribution of radioactivity, Uterus",[1]; 15 min,0.22 ± 0.16 %ID/g
same,"Biodistribution of radioactivity, Brain",[1]; 15 min,0.02 ± 0.01 %ID/g
same,"Biodistribution of radioactivity in brain region, Amygdala",[1]; 30 min,0.08 ± 0.06 %ID/g
same,"Biodistribution of radioactivity in brain region, Basal Hypothalamus",[1]; 30 min,0.03 ± 0.01 %ID/g
same,"Biodistribution of radioactivity in brain region, Cerebellum",[1]; 30 min,0.03 ± 0.01 %ID/g
same,"Biodistribution of radioactivity in brain region, Dorsal Striatum",[1]; 30 min,0.03 ± 0.01 %ID/g
same,"Biodistribution of radioactivity in brain region, Remaining Brain",[1]; 30 min,0.02 ± 0.01 %ID/g
same,"Biodistribution of radioactivity, Blood",[1]; 30 min,0.23 ± 0.23 %ID/g
same,"Biodistribution of radioactivity, Heart",[1]; 30 min,0.39 ± 0.38 %ID/g
same,"Biodistribution of radioactivity, Kidney",[1]; 30 min,0.31 ± 0.27 %ID/g
same,"Biodistribution of radioactivity, Liver",[1]; 30 min,1.91 ± 1.88 %ID/g
same,"Biodistribution of radioactivity, Lung",[1]; 30 min,1.02 ± 1.13 %ID/g
same,"Biodistribution of radioactivity, Muscle",[1]; 30 min,0.09 ± 0.08 %ID/g
same,"Biodistribution of radioactivity, Uterus",[1]; 30 min,0.16 ± 0.16 %ID/g
same,"Biodistribution of radioactivity, Brain",[1]; 30 min,0.02 ± 0.01 %ID/g
same,"Biodistribution of radioactivity in brain region, Amygdala",[1]; 60 min,0.06 ± 0.01 %ID/g
same,"Biodistribution of radioactivity in brain region, Basal Hypothalamus",[1]; 60 min,0.03 ± 0.01 %ID/g
same,"Biodistribution of radioactivity in brain region, Cerebellum",[1]; 60 min,0.03 ± 0.01 %ID/g
same,"Biodistribution of radioactivity in brain region, Dorsal Striatum",[1]; 60 min,0.02 ± 0.01 %ID/g
same,"Biodistribution of radioactivity in brain region, Remaining Brain",[1]; 60 min,0.02 ± 0.01 %ID/g
same,"Biodistribution of radioactivity, Heart",[1]; 60 min,0.39 ± 0.12 %ID/g
same,"Biodistribution of radioactivity, Kidney",[1]; 60 min,0.46 ± 0.04 %ID/g
same,"Biodistribution of radioactivity, Liver",[1]; 60 min,3.01 ± 0.50 %ID/g
same,"Biodistribution of radioactivity, Lung",[1]; 60 min,0.66 ± 0.32 %ID/g
same,"Biodistribution of radioactivity, Muscle",[1]; 60 min,0.15 ± 0.03 %ID/g
same,"Biodistribution of radioactivity, Uterus",[1]; 60 min,0.31 ± 0.08 %ID/g
same,"Biodistribution of radioactivity, Brain",[1]; 60 min,0.02 ± 0.01 %ID/g
same,"Biodistribution of radioactivity in brain region, Basal Hypothalamus",[1]; 120 min,0.04 ± 0.01 %ID/g
same,"Biodistribution of radioactivity in brain region, Cerebellum",[1]; 120 min,0.03 ± 0.01 %ID/g
same,"Biodistribution of radioactivity in brain region, Dorsal Striatum",[1]; 120 min,0.02 ± 0.01 %ID/g
same,"Biodistribution of radioactivity in brain region, Remaining Brain",[1]; 120 min,0.02 ± 0.01 %ID/g
same,"Biodistribution of radioactivity, Blood",[1]; 120 min,0.31 ± 0.17 %ID/g
same,"Biodistribution of radioactivity, Kidney",[1]; 120 min,0.29 ± 0.15 %ID/g
same,"Biodistribution of radioactivity, Liver",[1]; 120 min,1.91 ± 1.02 %ID/g
same,"Biodistribution of radioactivity, Lung",[1]; 120 min,0.41 ± 0.27 %ID/g
same,"Biodistribution of radioactivity, Muscle",[1]; 120 min,0.10 ± 0.05 %ID/g
same,"Biodistribution of radioactivity, Uterus",[1]; 120 min,0.22 ± 0.13 %ID/g
same,"Biodistribution of radioactivity, Brain",[1]; 120 min,0.02 ± 0.01 %ID/g
same,autoradiographic binding to brain regions,OTR and V1aR,bind to receptors in the NAcc and VP
"1-(4-(3,4-Dihydroquinolin-1(2H)-yl)piperidin-1-yl)-2-(2-(2-[^18F]fluoroethoxy)-4-((1-(methylsulfonyl)piperidin-4-yl)oxy)phenyl)ethanone [[^18F]3]",in vivo stability of the radiolabel (thyroid / bone uptake over time),[1],appeared to remain intact
same,"Biodistribution of radioactivity, Liver",[1]; 15 min,1.81 ± 0.36 %ID/g
same,"Biodistribution of radioactivity, Liver",[1]; 30 min,1.41 ± 0.17 %ID/g
same,"Biodistribution of radioactivity, Liver",[1]; 60 min,0.98 ± 0.44 %ID/g
same,"Biodistribution of radioactivity, Liver",[1]; 120 min,1.18 ± 0.18 %ID/g
same,viability for in vivo PET imaging of brain OTR,OTR of the CNS,not viable for in vivo PET imaging of the OTR of the CNS
"CS(=O)(=O)N1CCC(Oc2ccc(CC(=O)N3CCC(N4C(=O)CCc5ccccc54)CC3)c(OC/C=C/[125I])c2)CC1 [[^125I]1, (E)-1-(1-(2-(2-(3-[125I]Iodoallyloxy)-4-(1-(methylsulfonyl)piperidin-4-yloxy)phenyl)acetyl)piperidin-4-yl)-3,4-dihy droquinolin-2(1H)-one]",in vivo stability of the radiolabel (thyroid / bone uptake over time),[1],broken down readily in vivo at the iodine position
same,"Biodistribution of radioactivity in brain region, Amygdala",[1]; 15 min,0.09 ± 0.02 %ID/g
same,"Biodistribution of radioactivity in brain region, Basal Hypothalamus",[1]; 15 min,0.08 ± 0.01 %ID/g
same,"Biodistribution of radioactivity in brain region, Cerebellum",[1]; 15 min,0.08 ± 0.01 %ID/g
same,"Biodistribution of radioactivity in brain region, Remaining Brain",[1]; 15 min,0.07 ± 0.01 %ID/g
same,"Biodistribution of radioactivity, Blood",[1]; 15 min,0.58 ± 0.51 %ID/g
same,"Biodistribution of radioactivity, Heart",[1]; 15 min,0.82 ± 0.70 %ID/g
same,"Biodistribution of radioactivity, Kidney",[1]; 15 min,0.96 ± 0.84 %ID/g
same,"Biodistribution of radioactivity, Liver",[1]; 15 min,5.67 ± 5.08 %ID/g
same,"Biodistribution of radioactivity, Lung",[1]; 15 min,1.86 ± 1.60 %ID/g
same,"Biodistribution of radioactivity, Muscle",[1]; 15 min,0.28 ± 0.24 %ID/g
same,"Biodistribution of radioactivity, Uterus",[1]; 15 min,0.43 ± 0.38 %ID/g
same,"Biodistribution of radioactivity in brain region, Amygdala",[1]; 30 min,0.07 ± 0.03 %ID/g
same,"Biodistribution of radioactivity in brain region, Basal Hypothalamus",[1]; 30 min,0.06 ± 0.01 %ID/g
same,"Biodistribution of radioactivity, Blood",[1]; 30 min,0.58 ± 0.07 %ID/g
same,"Biodistribution of radioactivity, Heart",[1]; 30 min,0.61 ± 0.18 %ID/g
same,"Biodistribution of radioactivity, Kidney",[1]; 30 min,0.75 ± 0.07 %ID/g
same,"Biodistribution of radioactivity, Liver",[1]; 30 min,3.90 ± 0.15 %ID/g
same,"Biodistribution of radioactivity, Lung",[1]; 30 min,1.41 ± 0.72 %ID/g
same,"Biodistribution of radioactivity, Muscle",[1]; 30 min,0.26 ± 0.02 %ID/g
same,"Biodistribution of radioactivity, Uterus",[1]; 30 min,0.41 ± 0.07 %ID/g
same,"Biodistribution of radioactivity in brain region, Amygdala",[1]; 60 min,0.09 ± 0.02 %ID/g
same,"Biodistribution of radioactivity in brain region, Basal Hypothalamus",[1]; 60 min,0.06 ± 0.01 %ID/g
same,"Biodistribution of radioactivity in brain region, Dorsal Striatum",[1]; 60 min,0.04 ± 0.01 %ID/g
same,"Biodistribution of radioactivity, Blood",[1]; 60 min,0.55 ± 0.27 %ID/g
same,"Biodistribution of radioactivity, Heart",[1]; 60 min,0.54 ± 0.28 %ID/g
same,"Biodistribution of radioactivity, Kidney",[1]; 60 min,0.69 ± 0.30 %ID/g
same,"Biodistribution of radioactivity, Liver",[1]; 60 min,3.09 ± 1.34 %ID/g
same,"Biodistribution of radioactivity, Lung",[1]; 60 min,1.45 ± 1.04 %ID/g
same,"Biodistribution of radioactivity, Muscle",[1]; 60 min,0.23 ± 0.11 %ID/g
same,"Biodistribution of radioactivity, Uterus",[1]; 60 min,0.45 ± 0.23 %ID/g
same,"Biodistribution of radioactivity, Brain",[1]; 60 min,0.04 ± 0.02 %ID/g
same,"Biodistribution of radioactivity in brain region, Amygdala",[1]; 120 min,0.06 ± 0.01 %ID/g
same,"Biodistribution of radioactivity in brain region, Cerebellum",[1]; 120 min,0.03 ± 0.01 %ID/g
same,"Biodistribution of radioactivity in brain region, Dorsal Striatum",[1]; 120 min,0.03 ± 0.01 %ID/g
same,"Biodistribution of radioactivity in brain region, Remaining Brain",[1]; 120 min,0.03 ± 0.01 %ID/g
same,"Biodistribution of radioactivity, Blood",[1]; 120 min,0.38 ± 0.14 %ID/g
same,"Biodistribution of radioactivity, Heart",[1]; 120 min,0.38 ± 0.06 %ID/g
same,"Biodistribution of radioactivity, Kidney",[1]; 120 min,0.42 ± 0.10 %ID/g
same,"Biodistribution of radioactivity, Liver",[1]; 120 min,1.81 ± 0.30 %ID/g
same,"Biodistribution of radioactivity, Muscle",[1]; 120 min,0.14 ± 0.03 %ID/g
same,"Biodistribution of radioactivity, Uterus",[1]; 120 min,0.30 ± 0.10 %ID/g
same,"Biodistribution of radioactivity, Brain",[1]; 120 min,0.02 ± 0.01 %ID/g
same,autoradiographic binding to brain regions,OTR and V1aR,bind to receptors in the NAcc and VP
"CS(=O)(=O)N1CCC(Oc2ccc(CC(=O)N3CCC(N4C(=O)CCc5ccccc54)CC3)c(O[11CH3])c2)CC1 [[^11C]4, 1-(1-(2-(2-[^11C]methoxy-4-((1-(methylsulfonyl)piperidin-4-yl)oxy)phenyl)acetyl)piperidin-4-yl)-3,4-dihydroquin olin-2(1H)-one]",viability for in vivo PET imaging of brain OTR,OTR of the CNS,not viable for in vivo PET imaging of the OTR of the CNS
